{"data": "Measurements pooled from the literature", "target": "Serine/threonine-protein kinase ULK3 (ULK3, Homo sapiens, UniProt Q6PHR2)", "One construct used (Q6PHR2 1-472)": "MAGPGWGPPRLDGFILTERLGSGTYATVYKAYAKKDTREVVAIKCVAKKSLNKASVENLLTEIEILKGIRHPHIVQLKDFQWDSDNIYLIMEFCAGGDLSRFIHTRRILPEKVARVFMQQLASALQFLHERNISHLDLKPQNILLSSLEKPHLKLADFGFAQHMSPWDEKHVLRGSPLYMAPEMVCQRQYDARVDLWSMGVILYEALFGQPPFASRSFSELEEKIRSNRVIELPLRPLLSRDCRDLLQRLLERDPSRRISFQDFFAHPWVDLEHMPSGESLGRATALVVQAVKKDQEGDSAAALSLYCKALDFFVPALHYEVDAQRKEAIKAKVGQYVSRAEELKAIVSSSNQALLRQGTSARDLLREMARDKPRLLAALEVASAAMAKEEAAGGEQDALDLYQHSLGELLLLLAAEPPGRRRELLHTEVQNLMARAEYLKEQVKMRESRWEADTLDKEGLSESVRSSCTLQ", "note": "Compare with care: the assays were run in different laboratories."}
{"Structure (SMILES)": "CN(C)c1ncnc(-c2ccc3nc(Nc4cc(CN5CCN(C(=O)CC(F)(F)F)CC5)ccn4)[nH]c3c2)c1Cl", "observed": "cell-free assay", "technique": "competition with immobilised ligand", "tested at": "1 µM", "remaining binding [%]": 61}
{"Structure (SMILES)": "COc1cnc(Nc2cccc(S(N)(=O)=O)c2)nc1N1CCN(c2ccccc2)C(=O)C1", "observed": "binding", "technique": "competition with immobilised ligand", "tested at": "1 µM", "remaining binding [%]": 45}
{"Structure (SMILES)": "CS(=O)(=O)N1CCCC(NC(=O)[C@H](CCC2CCCCC2)NC(=O)c2ccc(CNC(=O)c3cnc4ccccn34)cc2)C1 (some centres unmarked)", "observed": "cell-free assay", "technique": "competition with immobilised ligand", "tested at": "0.1 µM", "remaining binding [%]": 100}
{"Structure (SMILES)": "O=C(c1ccc(Nc2ncc(Cl)c(-c3cc4ccccc4s3)n2)cc1)N1CCC(N2CCCC2)CC1", "observed": "binding", "technique": "competition with immobilised ligand", "tested at": "1 µM", "remaining binding [%]": 0.2}
{"Structure (SMILES)": "O=C(NCc1ncc(C(F)(F)F)cc1Cl)c1ccc2c(c1)C1(CCS(=O)(=O)CC1)[C@@H](C1CC1)N2S(=O)(=O)c1ccc(F)cc1", "observed": "cell-free assay", "technique": "competition with immobilised ligand", "tested at": "1 µM", "remaining binding [%]": 69}
{"Structure (SMILES)": "N[C@H]1CCN(c2nccc(-c3cnn4ncccc34)n2)C1", "observed": "binding", "tested at": "1 µM", "remaining binding [%]": 86}
{"Structure (SMILES)": "O=C(Nc1c[nH]nc1C(=O)NC1CCNCC1)c1cc(F)cc(F)c1", "observed": "binding", "technique": "competition with immobilised ligand", "tested at": "1 µM", "remaining binding [%]": 100}
{"Structure (SMILES)": "CC(=O)Nc1c(C(C)=O)c(=O)n(C)c2nc(-c3ccc(Cl)cc3Cl)c(-c3ccc(Cl)cc3)cc12", "observed": "cell-free assay", "technique": "competition with immobilised ligand", "tested at": "1 µM", "remaining binding [%]": 75}
{"Structure (SMILES)": "CN(c1nccc(-c2cnn3ncccc23)n1)C1CC1", "observed": "binding", "tested at": "1 µM", "remaining binding [%]": 100}
{"Structure (SMILES)": "O=C(NCCCN1CCOCC1)c1ccc(Nc2ncc(Cl)c(-c3ccc(Cl)s3)n2)cc1", "observed": "binding", "technique": "competition with immobilised ligand", "tested at": "1 µM", "remaining binding [%]": 6.5}
{"Structure (SMILES)": "CS(=O)(=O)NCC[C@H](NC(=O)c1cncc2c1cnn2-c1ccc(F)cc1)c1ccnc(S(C)(=O)=O)c1", "observed": "cell-free assay", "technique": "competition with immobilised ligand", "tested at": "1 µM", "remaining binding [%]": 100}
{"Structure (SMILES)": "CN(C)c1nccc(-c2cnn3ncccc23)n1", "observed": "binding", "tested at": "1 µM", "remaining binding [%]": 77}
{"Structure (SMILES)": "COc1cnc(Nc2cccc(S(N)(=O)=O)c2)nc1N1CCN(c2ccccc2)CC1", "observed": "binding", "technique": "competition with immobilised ligand", "tested at": "1 µM", "remaining binding [%]": 79}
{"Structure (SMILES)": "Cc1cnc(Nc2ccc(C(=O)N3CCC(N4CCCC4)CC3)cc2)nc1-c1cc2ccccc2s1", "observed": "binding", "technique": "competition with immobilised ligand", "tested at": "1 µM", "remaining binding [%]": 0.3}
{"Structure (SMILES)": "CN(CCCC(F)(F)F)c1nccc(-c2cnn3ncccc23)n1", "observed": "binding", "tested at": "1 µM", "remaining binding [%]": 94}
{"Structure (SMILES)": "COc1ncc2cc3ccccc3nc2c1C#N", "observed": "cell-free assay", "technique": "competition with immobilised ligand", "tested at": "5 µM", "remaining binding [%]": 91}
{"Structure (SMILES)": "C[C@@H]1CCN(c2nccc(-c3cnn4ncccc34)n2)C1", "observed": "binding", "tested at": "1 µM", "remaining binding [%]": 80}
{"Structure (SMILES)": "c1cncc(-c2cccc(Nc3nccc(NC4CCCCC4)n3)c2)c1", "observed": "binding", "technique": "competition with immobilised ligand", "tested at": "10 µM", "remaining binding [%]": 44}
{"Structure (SMILES)": "CNC(=O)Nc1ccc2c(c1)[C@@]1(CC2)OC(=O)N(CC(=O)N(Cc2ccc(F)cc2)[C@@H](C)C(F)(F)F)C1=O", "observed": "cell-free assay", "technique": "competition with immobilised ligand", "tested at": "1 µM", "remaining binding [%]": 55}
{"Structure (SMILES)": "CC1CCCN1c1nccc(-c2cnn3ncccc23)n1 (centres unmarked)", "observed": "binding", "tested at": "1 µM", "remaining binding [%]": 100}
